An excerpt weighted towards active compounds, which were near 2.8% of everything screened.
JMJD2C inh – inhibitors of GASC-1 histone demethylase, primary screen, biochemical, fluorescence, DELFIA europium; 0.069% of 330,000 active; inhibition, % at 2.35 µM; Lysine-specific demethylase 4C (Homo sapiens), Q9H3R0; GST-JMJD2C(1-420) H3K9me3 demethylation; AID 2099, 2009;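 active = more than half of a compound's replicate wells show inhibition beyond 50%, single wells judged on their own value; inconclusive = some, but no more than half, of replicates pass 50% inhibition; inactive = no replicate passes 50% inhibition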;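 note: signal counts dimethyl H3K9 product captured on neutravidin plate; 0% = median of DMSO wells and 100% = 0.3 times that DMSO median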
T cell modulator – modulators of CD8 T cell-vesicle binding, primary screen, mouse 2C CD8+ T cells, flow cytometry; 0.068% of 330,000 active; AID 2052, 2009; response (vesicle binding), % at 7 µM; 2C CD8+ T cell-vesicle binding; active compounds read low;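 active = response, share of CD8 T cells binding vesicles, and their 90th percentile fluorescence all below set limits, cut at about 80% in these data, passing the limit was not always enough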;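 note: values below 100% mean blocked vesicle binding to the CD8+ T cells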
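Test system: purified 2C TCR transgenic mouse naive CD8+ T cells. Probe or stimulus: QL9-peptide-loaded Drosophila micro-vesicles bearing Ld, ICAM-1 and B7-1. Incubation: binding step 1.5 h, 37 °C, antibody labelling 20 min, ice. Measured by: flow cytometry of vesicle-bound cells.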
Rtt109 HAT inh – inhibitors of C. albicans Rtt109/Vps75 HAT, primary screen, biochemical, ThioGlo CoA-SH fluorescence, plate reader. Histone acetyltransferase RTT109 (Candida albicans (strain SC5314 / ATCC MYA-2876)), …. purified Rtt109/Vps75, 4 h. inhibition, % at 34.9 µM. 0.16% of 330,000 active. AID 540336, 2011;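 active = inhibition of at least 50% in every replicate; inconclusive = best replicate reaches 50% inhibition but some replicates fall short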
Target sequence (Q5AAJ8 whole entry, looked up): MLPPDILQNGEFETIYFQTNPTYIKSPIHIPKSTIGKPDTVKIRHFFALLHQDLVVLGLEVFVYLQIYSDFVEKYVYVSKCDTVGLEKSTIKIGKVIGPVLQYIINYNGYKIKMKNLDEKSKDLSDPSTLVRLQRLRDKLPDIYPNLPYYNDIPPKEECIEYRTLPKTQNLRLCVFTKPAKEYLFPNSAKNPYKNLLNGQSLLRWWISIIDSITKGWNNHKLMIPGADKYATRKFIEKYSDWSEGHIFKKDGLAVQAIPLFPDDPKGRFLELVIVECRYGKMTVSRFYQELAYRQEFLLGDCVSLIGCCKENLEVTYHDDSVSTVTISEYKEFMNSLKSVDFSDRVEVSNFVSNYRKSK
GRIN3A LBD mod – binders of NR3A ligand-binding domain, primary screen, biophysical, differential scanning fluorimetry, uHTS; Glutamate receptor ionotropic, NMDA 3A (GRIN3A) ligand-binding domain; NR3A LBD differential scanning fluorimetry, Tm shift; 0% = protein alone, 100% = glycine-bound protein; Tm shift relative to glycine control, % at 25 µM; 2.5% of 340,000 active; AID 1259313, 2017;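 active = melting temperature shift of at least 10% of the positive control shift, at one fixed dose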
* marks the source's active call; other numbers are inactive results; i = inactive; ? = inconclusive; · = no result given.

SMILES	JMJD2C inh	T cell modulator	Rtt109 HAT inh	GRIN3A LBD mod
Clc1nssc1=Nc1nncs1	-7	0	1	25*
COc1ccc(C(N)=O)c(OCC(=O)Nc2cc(C)on2)c1	3	295	0	15*
Cc1noc(C)c1S(=O)(=O)N(C)C[C@H]1Oc2c(NC(=O)Nc3ccc(C(F)(F)F)cc3)cccc2C(=O)N([C@H](C)CO)C[C@@H]1C	45	729	0	11*
COc1ccc(/C=C/C(=O)Nc2ccc(S(=O)(=O)N3CCOCC3)cc2)c(OC)c1	·	232	-1	25*
Cc1ccc(CNC(=O)C(=O)NCC2CCCO2)cc1 (stereo not given)	-1	331	-1	16*
O=C(CO/N=C/c1cccc([N+](=O)[O-])c1)NC1CCCCC1	2	0	-25	9
Cc1cccc(C2=NN(c3ccccc3)[C@H](CO)[C@H]2c2ccc(F)cc2)c1	·	·	0	2
C/C(=N\N=C1\NC(=O)C(CC(=O)Nc2ccc(C)c(Cl)c2)S1)C(C)(C)C (stereo not given)	-4	155	-3	20*
O=C(O)c1ccc(NC(=S)Nc2ccc(S(=O)(=O)Nc3ccccn3)cc2)cc1	·	·	-5	2
COc1ccc(Nc2ncnc3sc(-c4ccccc4)cc23)cc1	-7	270	-4	16*
CC(C)=CCC[C@](C)(O)C1CC[C@]2(C)C1[C@H](O)CC1[C@@]3(C)CC[C@H](O[C@@H]4O[C@H](CO)[C@@H](O)[C@H](O)[C@H]4O[C@@H]4O[C@H](CO)[C@@H](O)[C@H](O)[C@H]4O)C(C)(C)C3CC[C@]12C (stereo not given in full)	·	205	5	0
Clc1ccc(N/N=C/c2ccncc2)cc1Cl	-6	264	3	12*
COCc1c(C(=O)OCC(=O)NCc2ccco2)oc2ccccc12	1	386	9	5
Cc1cc(C(=O)COC(=O)CC(NC(N)=O)c2ccc(Cl)cc2)c(C)n1C (stereo not given)	3	262	7	0
O=C(NNC(=O)C1CCN(S(=O)(=O)c2c(Cl)cccc2Cl)CC1)c1ccccc1O	15	186	2	-13
Cc1cccc(N2C(=O)N3[C@H](c4ccc(Cl)cc4)[C@@H]4C(=O)N(C5CCCCC5)C(=O)[C@@H]4[C@]3(Cc3ccc(Cl)cc3)C2=O)c1	-3	201	1	21*
COc1cc(/C=C2/SC(=O)N(CC(=O)N3CCCC3)C2=O)ccc1Oc1ccc([N+](=O)[O-])cn1	-10	865	-1	13*
NS(=O)(=O)c1cccc(NC(=O)CCN2C(=O)C3CCCCC3C2=O)c1 (stereo not given)	6	323	-6	1
COc1ccc(CCN2CC(C(=O)Nc3nccs3)CC2=O)cc1OC (stereo not given)	-4	582	-3	-1
CCOC(=O)c1nn(-c2ccc(F)cc2)c(=O)cc1OCC(=O)Nc1ccc(OCC)cc1	-11	333	-10	-2
CC1CCCN(S(=O)(=O)c2ccc(C(=O)Nc3ccccc3-c3nc4ccccc4[nH]3)cc2)C1 (stereo not given)	-3	308	11	34*
CCCCc1cc(=O)oc2cc(C)cc(OCC(=O)N3C[C@H]4C[C@@H](C3)c3cccc(=O)n3C4)c12	22	180	9	0
COc1cc(/C=C2\SC(=O)N(c3ccc(O)cc3)C2=O)cc(OC)c1OC	-4	295	2	-2
Cc1ccsc1C(=O)OCc1nc2ccccc2c(=O)[nH]1	103*	433	4	-16
COc1ccc(CNC(=O)Cc2ccc(NC(=O)C3=C(C)OCCS3)cc2)cc1	-3	578	-2	-1
SMILES	JMJD2C inh	T cell modulator	Rtt109 HAT inh	GRIN3A LBD mod
CC1CCCN(S(=O)(=O)c2cccc([N+](=O)[O-])c2)C1 (stereo not given)	-5	148	0	1
O=C(Nc1ccccc1)c1nc[nH]c1C(=O)NCc1ccccc1	2	437	-3	-18
Cc1ccc(C(=O)Nc2cccc(C(=O)N/N=C/c3ccc(O)cc3)c2)cc1	-1	224	4	11*
Cc1cccc(Nc2nnc(SCC(=O)c3ccc(O)cc3O)s2)c1	-6	628	-13	33*
Cc1ccc(NC(=S)N(Cc2cccs2)Cc2cc3cccc(C)c3[nH]c2=O)cc1	13	188	-10	15*
CS(=O)(=O)c1ccc(CNC(=O)C2(C(F)(F)F)C/C(=C\Cc3ccccc3)CCCO2)cc1 (stereo not given)	13	914	3	16*
O=C(CCc1ccccc1)NNC(=O)COc1ccc([N+](=O)[O-])cc1	-1	71	4	0
CC(=O)Nc1ccc(NC(=O)c2ccc(COc3ccccc3Br)o2)cc1	4	138	-1	23*
O=C(N1CCCC1)C12CC3CC(CC(C3)C1)C2	18	566	-4	-1
O=C(Nc1cnn(Cc2ccc(F)cc2)c1)C(c1ccccc1)c1ccccc1	-5	323	0	20*
COc1cccc(C(=O)Nc2cccc(NC(=O)c3cccs3)c2)c1	3	213	2	17*
C[C@H](CO)N1C[C@H](C)[C@@H](CN(C)S(=O)(=O)c2ccccc2)Oc2ccc(NC(=O)Nc3ccc(C(F)(F)F)cc3)cc2C1=O	5	277	9	23*
CC(C)[C@H](NC(=O)[C@H](Cc1ccccc1)n1c(=O)[nH]c2ccccc2c1=O)C(=O)N1CCC[C@@H]1C(=O)O	-4	137	9	0
Nc1nonc1-n1nnc(C(=O)N/N=C/c2ccoc2)c1CSc1ccc(Cl)cc1	6	475	7	35*
COc1ccc(N2C(=O)C3C(C2=O)C3(c2ccccc2)c2ccccc2)cc1 (stereo not given)	-5	i	-19	4
CCCCCC1C(=O)CCC1CC(=O)OC (stereo not given)	·	·	1	1
CCOC(=O)c1[nH]c2ccc(OC)cc2c1C	-2	176	1	-1
O=C(O)c1ccccc1Nc1ccc([N+](=O)[O-])cc1	6	130	11	-3
Cc1cc(Cl)cc(C)c1OCC(=O)N1CCN(c2ncccn2)CC1	2	581	-4	0
OC(c1ccccc1)(c1ccccc1)c1ncc[nH]1	-3	273	5	-1
COC(=O)c1ccc(NC(C(=O)OC)C(C)C)c([N+](=O)[O-])c1 (stereo not given)	8	128	-1	9
Cc1ccc(S(=O)(=O)N2CCN(C(=O)C3CCN(C(=O)c4ccc(F)cc4)CC3)CC2)c(C)c1	0	135	4	1
Cc1nn(CC(=O)N(CC(C)C)C2CCS(=O)(=O)C2)c(C)c1[N+](=O)[O-] (stereo not given)	-7	315	0	-1
CSC(=S)NN=C(C)c1cccc(C)n1	·	·	-6	15*
Brc1ccc(OCc2ccccc2)c(CNCc2ccncc2)c1	6	458	7	11*
SMILES	JMJD2C inh	T cell modulator	Rtt109 HAT inh	GRIN3A LBD mod
Cc1ccc(NC(=S)N(Cc2cccc(Br)c2)CC2CCC(C(=O)O)CC2)cc1 (stereo not given)	-2	445	23	13*
O=[N+]([O-])c1ccc(S(=O)(=O)NN=Cc2ccc(Cl)c(Cl)c2)cc1	·	·	-4	12*
Cc1onc(-c2ccccc2)c1C(=O)NC(=S)Nc1sc2c(c1C#N)CCCC2	1	866	-8	11*
CC(C)(C)S(=O)N1Cc2cc(CO)cc(CCO)c2[C@H]1CCO (stereo not given in full)	·	·	-5	2
COC(=O)C1=NNC(C(=O)OC)C1c1ccccc1 (stereo not given)	·	·	5	0
O=[N+]([O-])c1cc(C(F)(F)F)cc([N+](=O)[O-])c1NCCNC(=S)Nc1ccc(Cl)c(Cl)c1	2	278	-1	26*

Screens deposited in PubChem by several laboratories.
